Assay outcomes (PubChem)
This excerpt belongs to a sample that is enriched for hits.
Diaph act CS – compounds boosting diaphorase resazurin reduction – biochemical, uHTS, resorufin fluorescence, counter-screen for diaphorase-coupled primary assays, primary screen. AID 1229, 2008. Diaphorase/resazurin coupled assay, 16 min; stronger effect = higher value; 1 = vehicle wells, 0 = NADH-free wells. actives 0.005% (n = 190,000). activation factor at 20 µM;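 active = diaphorase activity raised at least twofold by the compound at 20 µM; inactive = activation factor below 2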
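Measured by – red resorufin fluorescence at 544/590 nm excitation/emission · Test system – Clostridium kluyveri diaphorase, purified enzyme · Incubation – reaction time 16 min, room temperature · Buffer or medium – 50 mM HEPES pH 7.4 with 4.542 mM MgCl2, 0.005% Tween 20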
ABCB6 inh MLPCN – ABCB6 transporter inhibitors, primary screen, K562-ABCB6 cells, flow cytometry, MLPCN library | ATP-binding cassette sub-family B member 6 (Homo sapiens), Q9NP58 | K562-ABCB6 porphyrin accumulation, 1 h; stronger effect = lower value | fluorescence ratio to DMSO, % at 10 µM | actives 0.19% (n = 360,000) | AID 602162, 2011;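 active = fluorescence ratio to DMSO below 75%, the collection mean minus 3 SD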;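 note: signal is porphyrin accumulated inside mitochondria; lower ratio means ABCB6 inhibition with less porphyrin fluorescence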
Target sequence (Q9NP58 whole entry, looked up): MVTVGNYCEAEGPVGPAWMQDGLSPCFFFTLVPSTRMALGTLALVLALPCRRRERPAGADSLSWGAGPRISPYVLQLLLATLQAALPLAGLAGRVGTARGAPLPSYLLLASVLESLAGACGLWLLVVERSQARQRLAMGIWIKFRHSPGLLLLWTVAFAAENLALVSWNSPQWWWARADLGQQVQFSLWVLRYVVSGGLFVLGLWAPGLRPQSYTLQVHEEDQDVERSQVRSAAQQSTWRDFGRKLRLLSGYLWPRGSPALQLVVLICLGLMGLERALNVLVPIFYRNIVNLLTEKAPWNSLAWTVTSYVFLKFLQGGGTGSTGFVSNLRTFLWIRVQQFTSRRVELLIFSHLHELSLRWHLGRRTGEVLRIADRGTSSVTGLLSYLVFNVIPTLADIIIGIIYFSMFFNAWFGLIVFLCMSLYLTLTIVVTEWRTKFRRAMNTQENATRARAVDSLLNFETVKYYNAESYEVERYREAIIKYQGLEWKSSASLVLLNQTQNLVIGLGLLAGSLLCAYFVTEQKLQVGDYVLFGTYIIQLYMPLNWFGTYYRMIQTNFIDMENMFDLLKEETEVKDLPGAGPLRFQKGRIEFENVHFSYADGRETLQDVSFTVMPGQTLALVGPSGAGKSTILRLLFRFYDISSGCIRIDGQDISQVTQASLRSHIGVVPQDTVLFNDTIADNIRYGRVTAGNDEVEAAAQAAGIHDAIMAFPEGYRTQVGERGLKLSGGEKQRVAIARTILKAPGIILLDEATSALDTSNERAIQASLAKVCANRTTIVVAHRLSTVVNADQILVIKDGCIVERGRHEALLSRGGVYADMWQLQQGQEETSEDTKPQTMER
ABCB1 block – ABCB1 efflux pump inhibitors, primary screen, cell-based, multiplex, flow cytometry, ABCG2 counter-screen | CCRF-Adr cells, JC-1 efflux | inhibition, % at 6.6 µM | AID 1326, 2008 | ATP-dependent translocase ABCB1 (Homo sapiens), P08183 | actives 0.067% (n = 190,000); in the data active = inhibition above about 40%;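 note: higher value means more JC-1 retained so stronger ABCB1 efflux block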
FLuc stim CS – FLuc activators, initial screening, artefact control for FLuc-dependent activation tests, biochemical, ATPlite luminescence; 200,000 tested, under 10 active; Luciferin 4-monooxygenase (Photinus pyralis), P08659; AID 1027, 2008; ATPlite luciferase biochemical, 10 min; 0 = ATP-free wells, 1 = DMSO control; activation factor at 10 µM;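 active = luciferase activation factor, scaled between plate controls, of at least 2 with compound at 10 µM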
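test system = cell-free luciferase reagent | medium = PBS as buffer for the ATP substrate | dosing = test compounds dosed from 2 mM stocks in 100% DMSO | incubation = 10 min at ambient temperature | detection = luminescence measurement of luciferase light output | benchmarks = low control with PBS replacing ATP, high control enzyme plus ATP without compound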
ABCG2 block – ABCG2 efflux pump inhibitors, primary screen, multiplex with ABCB1, IgMXP3 cells, flow cytometry; Broad substrate specificity ATP-binding cassette transporter ABCG2 (Homo sapiens), Q9UNQ0; JC-1 efflux; inhibition, % at 6.6 µM; actives 0.1% (n = 190,000);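 active = inhibition above 80%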
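Assay system – ABCG2 IgMXP3 and barcoded ABCB1 CCRF-Adr cell mix · Input – 3 million cells/mL in well · Reagent – JC-1 fluorescent substrate · Compound – single test compound dose, 6.6 µM final · Timing – 10 min exposure at 25 °C with rotation, no wash · Detection – flow cytometry of retained JC-1 fluorescence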
FLuc inh counter – firefly luciferase enzyme inhibitors, primary screen, artefact control for luciferase-based inhibitor screens, biochemical, luminescence, ATPLite | Luciferin 4-monooxygenase (Photinus pyralis), P08659 | 10 min | inhibition, % at 10 µM | actives 1.5% (n = 200,000);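 active = inhibition above about 50% when tested at 10 µM, limit read from the data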
Hits are given with their value; n = inactive; x = no result given.

SMILES | Diaph act CS | ABCB6 inh MLPCN | ABCB1 block | FLuc stim CS | ABCG2 block | FLuc inh counter
CSc1nnc(NC(=O)c2ccc(S(=O)(=O)N(C)C)cc2)s1 | n | n | n | n | n | 60
c1cncc(CSc2ccc(-c3ccc4c(c3)OCO4)nn2)c1 | n | n | n | n | n | 53
CSc1ccccc1-c1nnc(-c2ccc(Cl)cc2Cl)o1 | n | n | n | n | n | 60
COc1ccc(N=CC2=C(O)c3ccccc3C2=O)c(OC)c1 | n | n | n | n | n | 95
COC(=O)C(NC(=O)c1ccccc1)=C1CCCCC1 | n | 74 | n | n | n | n
CC(=O)NC(CC(=O)Nc1ccc2c(c1)OCCO2)c1ccccc1 (centres undefined) | x | n | x | x | x | x
O=C(Nc1ccc2nc(-c3cccs3)[nH]c2c1)c1cccs1 | n | n | n | n | n | 61
Cc1ccc(-c2nnc(-c3ccccc3)o2)cc1 | n | n | n | n | n | 67
CN(C)c1ccc(NC(=O)Oc2ccccc2)cc1 | n | n | n | n | n | 74
COCCCN1C(=O)C(CC(=O)NCCCN(C)C)CC(C(=O)N(C(C)C)C(C)C)=C1C (centres undefined) | x | n | x | x | x | x
COc1cc(OC)c2c(=O)cc(-c3ccccc3)oc2c1 | n | n | n | n | n | 58
CCNC(=S)NNC(=O)c1cc(-c2cccc(C)c2)nc2ccccc12 | n | n | n | n | n | 89
O=C(Nc1ccc(NC(=O)c2ccccn2)cc1)C(=O)Nc1ccc2c(c1)OCCO2 | n | n | n | n | n | n
COc1ccc(C(=O)O/N=C(\C)c2nccs2)cc1 | n | n | n | n | n | 92
O=C(Nc1ccc2c(c1)OCCO2)c1ccccn1 | n | n | n | n | n | 93
O=C(/C=C/Nc1ccc(F)cc1)c1ccc(Br)cc1 | n | n | n | n | n | n
COc1cccc(OCC(=O)NN=C2c3ccccc3-c3ccccc32)c1 | n | 44 | n | n | n | n
COc1ccc(C(=O)Nn2c(SCC(=O)c3ccc(Cl)cc3)nc3ccccc3c2=O)cc1 | n | n | n | n | n | n
O=C(Nc1cccnc1Cl)c1ccc2c(Cl)c3c(nc2c1)CCC3 | n | n | n | n | n | 90.6
COc1ccc(OC)c(/C=N/Nc2nncn2/N=C/c2cc(OC)ccc2OC)c1 | n | n | n | n | n | n
CCOc1ccc2nc(-c3ccccc3)[nH]c2c1 | n | n | n | n | n | 84
c1ccc(CCc2nc3ccccc3[nH]2)cc1 | n | n | n | n | n | n
O=C(N/N=C/C1CC=CCC1)c1ccccc1O (centres undefined) | n | n | n | n | n | n
CC(C)N=C1NN=C(c2ccc(F)cc2)CS1 | n | n | n | n | n | 58
Cc1ccc2nc(NC(=O)CCCC(=O)O)sc2c1 | n | n | n | n | n | 66.4
SMILES | Diaph act CS | ABCB6 inh MLPCN | ABCB1 block | FLuc stim CS | ABCG2 block | FLuc inh counter
COc1cccc2sc(Nc3nnc(-c4cccs4)o3)nc12 | n | n | n | n | n | 56
O=C(O)c1ccc(N/N=C/c2ccc3c(c2)OCO3)cc1 | n | n | n | n | n | 61
COc1ccccc1C(=O)Nc1ccc2c(c1)nc1n2CCSC1 | n | n | n | n | n | 78
Clc1ccc(-c2nnc(-c3ccc(Br)o3)o2)c(Cl)c1 | n | n | n | n | n | n
CC(=O)c1ccc(N2CCN(S(=O)(=O)c3ccc(-c4cnc(C5CC5)o4)cc3)CC2)cc1 | x | n | x | x | x | x
CCCN(C(=O)c1cc(S(=O)(=O)N2CCCCCC2)ccc1OC)C1CCS(=O)(=O)C1 (centres undefined) | x | n | x | x | x | x
N#CCSc1ccc(-c2nc3ccccc3[nH]2)cn1 | n | n | n | n | n | 58.3
C/C(=N\OC(=O)c1c(-c2c(F)cccc2Cl)noc1C)c1nccs1 | n | n | n | n | n | n
COc1ccc2[nH]c(-c3ccc(C)cc3)cc(=O)c2c1 | n | n | n | n | n | 93
Cn1nc(C(=O)Nc2ccc3c(c2)OCCO3)cc1C(=O)O | n | n | n | n | n | 65
Cc1cccc(N2CCN(c3ccc4cc(S(=O)(=O)N5CCCCC5)ccc4n3)CC2)c1C | x | n | x | x | x | x
O=C(c1cccc(OCc2ccccc2)c1)N1CCOCC1 | n | n | n | n | n | n
Cn1cnnc1SCc1ccc(C(=O)N/N=C/c2cccs2)cc1 | n | n | n | n | n | 65
CCCc1ccc(S(=O)(=O)N/N=C(/C)c2ccc3c(c2)OCO3)cc1 | x | n | x | x | x | x
COc1cccc2sc(Nc3nnc(-c4ccc(F)cc4)o3)nc12 | n | n | n | n | n | n
COc1c(C)cc(S(=O)(=O)NCCN2CCOCC2)c(C)c1C | x | n | x | x | x | x
CCCN1C(=O)/C(=C/c2ccccc2OCc2ccc(C(=O)O)cc2)NC1=S | n | n | n | n | n | 72.1
Fc1cccc2sc(Nc3nnc(-c4ccco4)o3)nc12 | n | n | n | n | n | 68
COc1ccc(S(=O)(=O)N2CCC(C(=O)NCCc3c[nH]c4ccccc34)CC2)cc1 | x | n | x | x | x | x
Cc1cc(N2C(=O)c3ccc(C(=O)Nc4ccc(CC(=O)O)cc4)cc3C2=O)no1 | x | n | x | x | x | x
COC(=O)c1nn(-c2ccc(-c3ccccc3)cc2)cc1O | n | n | n | n | n | 80.1
C/C(=N/OC(=O)c1c(F)cccc1F)c1nccs1 | n | n | n | n | n | 81
Cc1cccc(C)c1NS(=O)(=O)c1ccc(OCCNS(C)(=O)=O)cc1 | n | n | n | n | n | 81
O=c1cc(CCl)[nH]c2nc3ccccc3n12 | x | n | x | x | x | x
O=C(Nc1ccc(Cc2ccncc2)cc1)c1ccc([N+](=O)[O-])o1 | x | n | x | x | x | x
SMILES | Diaph act CS | ABCB6 inh MLPCN | ABCB1 block | FLuc stim CS | ABCG2 block | FLuc inh counter
Cc1ccccc1/C=N/Nc1nc2ccccc2[nH]1 | n | n | n | n | n | n
Cc1ccc(NC(=O)c2sc3ccccc3c2Cl)nc1 | n | n | n | n | n | 80
CC(C)(C)n1nnnc1C1c2ccccc2C(=O)N1CCc1c[nH]c2ccccc12 (centres undefined) | x | n | x | x | x | x
O=C(N/N=C/C1CC=CCC1)c1ccc(Cl)cc1O (centres undefined) | n | n | n | n | n | 55
Cc1ccc(C(=O)NCC(=O)N2CCC(Cc3ccccc3)CC2)cc1 | x | n | x | x | x | x
Fc1cccc(CSc2ccc(-c3ccc4c(c3)OCO4)nn2)c1 | n | n | n | n | n | n
COc1ccc2cc(C(=O)NCc3ccco3)c(=Nc3ccc(C(=O)O)cc3)oc2c1 | n | n | n | n | n | n
Cc1ccc2nc(NC(=O)CCCc3nc4ccccc4s3)sc2c1 | n | n | n | n | n | n
